Data taken from ChEMBL document CHEMBL4152354, “A reusable magnetic nickel nanoparticle based catalyst for the aqueous synthesis of diverse heterocycles and their evaluation as potential anti-bacterial agent” (2018).
≈ marks a conversion by molar mass, not a printed value.

Key:
Type in all cases: functional
[1] = tested on: Klebsiella pneumoniae; assay: Antibacterial activity against Klebsiella pneumoniae MTCC 109 assessed as zone of inhibition at 100 uL after 24 hrs by agar well-diffusion method
How it was run: (§1)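 Mueller-Hinton agar plates swabbed with a bacterial suspension adjusted to 1.5×10^8 CFU/ml. Each 5 mm well received 100 µl of compound, and plates were incubated at 37°C for 24 h. Chloramphenicol (30 mcg) was the positive control and DMSO the negative control. Inhibition zones around wells were measured manually, in triplicate.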

[2] = tested on: Klebsiella pneumoniae; assay: Antibacterial activity against Klebsiella pneumoniae MTCC 109 after 18 hrs by TTC staining based broth microdilution method; conditions: MTCC 109, 18 h
How it was run: (§2)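 Broth microdilution in Mueller-Hinton broth. 50 µl of inoculum from a 0.5 McFarland suspension was added to 50 µl of compound, giving final concentrations of 0.024–400 mg/ml in DMSO. Sealed plates were incubated at 37°C for 18 h, then 50 µl of 0.5% TTC was added for 1 h in the dark. MIC was the lowest concentration with no visible growth (well stays clear). Triplicate; mean ± SD.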

[3] = tested on: Salmonella enterica; assay: Antibacterial activity against Salmonella enterica MTCC 735 assessed as zone of inhibition at 100 uL after 24 hrs by agar well-diffusion method
[4] = tested on: Bacillus cereus; assay: Antibacterial activity against Bacillus cereus MTCC 430 assessed as zone of inhibition at 100 uL after 24 hrs by agar well-diffusion method; how it was run: as §1
[5] = tested on: Streptococcus pyogenes; assay: Antibacterial activity against Streptococcus pyogenes MTCC 1925 assessed as zone of inhibition at 100 uL after 24 hrs by agar well-diffusion method; how it was run: as §1
[6] = tested on: Escherichia coli; assay: Antibacterial activity against Escherichia coli MTCC 730 assessed as zone of inhibition at 100 uL after 24 hrs by agar well-diffusion method; how it was run: as §1
[7] = tested on: Bacillus cereus; assay: Antibacterial activity against Bacillus cereus MTCC 430 after 18 hrs by TTC staining based broth microdilution method; conditions: MTCC 430, 18 h; how it was run: as §2

SMILES: O=c1oc2ccccc2c(O)c1C(c1ccc(Cl)cc1)c1c(O)c2ccccc2oc1=O
- inhibition zone (IZ) [1]: 25 mm
- MIC [2]: 190 µg/mL (≈ 425 µM)
- inhibition zone (IZ) [3]: 10 mm
- inhibition zone (IZ) [4]: 19 mm
- inhibition zone (IZ) [5]: 24 mm
- inhibition zone (IZ) [6]: 23 mm
- MIC [7]: 390 µg/mL (≈ 873 µM)
